{
  "source": "ChEMBL document CHEMBL4130523",
  "about": "“Targeting the Allosteric Site of Oncoprotein BCR-ABL as an Alternative Strategy for Effective Target Protein Degradation” (ACS Med Chem Lett, 2017)",
  "key": {"[1]": {"biological_target": "Tyrosine-protein kinase ABL1 (Homo sapiens, UniProt P00519)", "sequence (P00519 whole entry)": "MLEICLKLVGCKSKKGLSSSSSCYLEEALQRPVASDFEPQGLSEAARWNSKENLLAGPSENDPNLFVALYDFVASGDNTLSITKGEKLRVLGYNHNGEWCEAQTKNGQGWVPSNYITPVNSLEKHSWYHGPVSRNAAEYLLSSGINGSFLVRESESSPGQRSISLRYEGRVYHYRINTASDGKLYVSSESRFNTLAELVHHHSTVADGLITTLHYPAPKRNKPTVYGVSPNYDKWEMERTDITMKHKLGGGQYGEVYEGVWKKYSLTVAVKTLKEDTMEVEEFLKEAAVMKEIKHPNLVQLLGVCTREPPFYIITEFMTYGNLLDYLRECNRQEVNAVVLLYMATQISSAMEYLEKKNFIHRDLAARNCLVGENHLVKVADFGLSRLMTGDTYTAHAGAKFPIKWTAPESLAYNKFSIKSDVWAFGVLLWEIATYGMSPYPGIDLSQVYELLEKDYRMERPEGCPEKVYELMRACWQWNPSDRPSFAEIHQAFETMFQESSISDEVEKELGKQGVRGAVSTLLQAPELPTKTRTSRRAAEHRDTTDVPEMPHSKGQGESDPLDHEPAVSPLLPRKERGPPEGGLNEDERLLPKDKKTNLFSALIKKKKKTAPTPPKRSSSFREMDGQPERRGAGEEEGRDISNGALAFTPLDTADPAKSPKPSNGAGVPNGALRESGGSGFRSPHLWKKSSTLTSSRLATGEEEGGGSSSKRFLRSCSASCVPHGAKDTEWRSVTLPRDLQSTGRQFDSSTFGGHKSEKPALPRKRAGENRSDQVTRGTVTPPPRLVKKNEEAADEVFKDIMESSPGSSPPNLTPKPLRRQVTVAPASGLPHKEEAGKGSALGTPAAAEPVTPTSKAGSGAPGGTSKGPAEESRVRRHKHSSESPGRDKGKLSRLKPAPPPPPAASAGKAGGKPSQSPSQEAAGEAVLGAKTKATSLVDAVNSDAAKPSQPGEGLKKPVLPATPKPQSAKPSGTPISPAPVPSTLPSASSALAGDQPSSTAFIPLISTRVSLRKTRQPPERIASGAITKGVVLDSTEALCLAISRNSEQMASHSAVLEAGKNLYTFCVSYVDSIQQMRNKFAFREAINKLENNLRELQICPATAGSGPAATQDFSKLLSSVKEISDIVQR", "assay": "Inhibition of recombinant human His-tagged full length ABL1 allosteric site expressed in baculovirus expression system by TR-FRET assay"}, "[2]": {"biological_target": "Baculoviral IAP repeat-containing protein 2 (Homo sapiens, UniProt Q13490)", "sequence (Q13490 whole entry)": "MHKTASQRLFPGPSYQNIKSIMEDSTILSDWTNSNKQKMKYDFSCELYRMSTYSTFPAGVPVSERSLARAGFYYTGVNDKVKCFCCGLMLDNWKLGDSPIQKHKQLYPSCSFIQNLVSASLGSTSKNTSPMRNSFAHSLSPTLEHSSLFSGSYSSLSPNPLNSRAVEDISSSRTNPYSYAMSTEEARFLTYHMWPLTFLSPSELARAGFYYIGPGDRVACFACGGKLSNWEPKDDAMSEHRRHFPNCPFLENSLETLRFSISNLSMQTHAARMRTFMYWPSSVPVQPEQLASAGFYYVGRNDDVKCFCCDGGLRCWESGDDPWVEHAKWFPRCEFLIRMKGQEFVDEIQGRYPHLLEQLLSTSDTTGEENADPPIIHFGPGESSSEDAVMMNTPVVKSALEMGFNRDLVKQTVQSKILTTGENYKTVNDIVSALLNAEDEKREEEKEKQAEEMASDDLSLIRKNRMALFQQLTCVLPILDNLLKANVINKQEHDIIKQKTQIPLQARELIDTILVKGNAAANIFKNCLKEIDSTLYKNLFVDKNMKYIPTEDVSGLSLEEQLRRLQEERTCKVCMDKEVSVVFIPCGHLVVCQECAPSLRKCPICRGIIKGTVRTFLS", "assay": "Inhibition of recombinant human His-tagged cIAP1 (Leu250 to Gly350 residues) expressed in Escherichia coli by TR-FRET assay"}, "[3]": {"biological_target": "Baculoviral IAP repeat-containing protein 3 (Homo sapiens, UniProt Q13489)", "sequence (Q13489 whole entry)": "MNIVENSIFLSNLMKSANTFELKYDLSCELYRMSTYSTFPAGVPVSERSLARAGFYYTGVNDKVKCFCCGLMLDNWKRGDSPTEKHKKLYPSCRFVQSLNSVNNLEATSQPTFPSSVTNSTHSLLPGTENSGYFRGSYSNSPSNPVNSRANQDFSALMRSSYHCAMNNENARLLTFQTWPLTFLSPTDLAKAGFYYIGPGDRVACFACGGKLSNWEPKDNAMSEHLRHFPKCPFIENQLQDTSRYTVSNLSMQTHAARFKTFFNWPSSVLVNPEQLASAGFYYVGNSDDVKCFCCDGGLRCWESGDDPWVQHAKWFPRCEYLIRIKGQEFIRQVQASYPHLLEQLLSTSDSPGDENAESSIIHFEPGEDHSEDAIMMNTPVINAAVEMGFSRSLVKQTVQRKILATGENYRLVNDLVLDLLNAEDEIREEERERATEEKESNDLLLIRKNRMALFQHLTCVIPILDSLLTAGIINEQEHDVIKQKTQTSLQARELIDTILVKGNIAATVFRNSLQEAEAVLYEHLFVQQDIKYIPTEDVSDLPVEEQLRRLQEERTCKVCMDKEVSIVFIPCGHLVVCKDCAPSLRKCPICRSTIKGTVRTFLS", "assay": "Inhibition of recombinant human His-tagged cIAP2 (Gln238 to Ser349 residues) expressed in Escherichia coli by TR-FRET assay"}, "[4]": {"biological_target": "E3 ubiquitin-protein ligase XIAP (Homo sapiens, UniProt P98170)", "sequence (P98170 whole entry)": "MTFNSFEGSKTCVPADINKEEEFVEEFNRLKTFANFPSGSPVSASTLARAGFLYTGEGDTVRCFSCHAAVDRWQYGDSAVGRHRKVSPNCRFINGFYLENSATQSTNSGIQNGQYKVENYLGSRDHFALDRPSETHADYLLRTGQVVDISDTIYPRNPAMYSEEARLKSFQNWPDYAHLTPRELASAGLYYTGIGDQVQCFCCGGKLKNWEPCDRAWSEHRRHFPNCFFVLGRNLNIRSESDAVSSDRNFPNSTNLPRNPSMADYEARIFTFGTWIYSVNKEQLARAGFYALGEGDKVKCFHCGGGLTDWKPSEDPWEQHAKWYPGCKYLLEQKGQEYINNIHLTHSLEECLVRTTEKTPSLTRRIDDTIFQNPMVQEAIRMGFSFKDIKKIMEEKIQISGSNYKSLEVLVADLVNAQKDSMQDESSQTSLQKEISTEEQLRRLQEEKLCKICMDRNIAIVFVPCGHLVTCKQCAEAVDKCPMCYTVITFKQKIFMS", "assay": "Inhibition of recombinant human His-tagged XIAP (Asn252 to Thr356 residues) expressed in Escherichia coli by TR-FRET assay"}, "[5]": {"biological_target": "Baculoviral IAP repeat-containing protein 2/Tyrosine-protein kinase ABL1/Breakpoint cluster region protein (Homo sapiens) (UniProt P00519+P11274+Q13490)", "sequence (P00519 whole entry, looked up)": "as the sequence (P00519 whole entry) above", "sequence (P11274 whole entry, looked up)": "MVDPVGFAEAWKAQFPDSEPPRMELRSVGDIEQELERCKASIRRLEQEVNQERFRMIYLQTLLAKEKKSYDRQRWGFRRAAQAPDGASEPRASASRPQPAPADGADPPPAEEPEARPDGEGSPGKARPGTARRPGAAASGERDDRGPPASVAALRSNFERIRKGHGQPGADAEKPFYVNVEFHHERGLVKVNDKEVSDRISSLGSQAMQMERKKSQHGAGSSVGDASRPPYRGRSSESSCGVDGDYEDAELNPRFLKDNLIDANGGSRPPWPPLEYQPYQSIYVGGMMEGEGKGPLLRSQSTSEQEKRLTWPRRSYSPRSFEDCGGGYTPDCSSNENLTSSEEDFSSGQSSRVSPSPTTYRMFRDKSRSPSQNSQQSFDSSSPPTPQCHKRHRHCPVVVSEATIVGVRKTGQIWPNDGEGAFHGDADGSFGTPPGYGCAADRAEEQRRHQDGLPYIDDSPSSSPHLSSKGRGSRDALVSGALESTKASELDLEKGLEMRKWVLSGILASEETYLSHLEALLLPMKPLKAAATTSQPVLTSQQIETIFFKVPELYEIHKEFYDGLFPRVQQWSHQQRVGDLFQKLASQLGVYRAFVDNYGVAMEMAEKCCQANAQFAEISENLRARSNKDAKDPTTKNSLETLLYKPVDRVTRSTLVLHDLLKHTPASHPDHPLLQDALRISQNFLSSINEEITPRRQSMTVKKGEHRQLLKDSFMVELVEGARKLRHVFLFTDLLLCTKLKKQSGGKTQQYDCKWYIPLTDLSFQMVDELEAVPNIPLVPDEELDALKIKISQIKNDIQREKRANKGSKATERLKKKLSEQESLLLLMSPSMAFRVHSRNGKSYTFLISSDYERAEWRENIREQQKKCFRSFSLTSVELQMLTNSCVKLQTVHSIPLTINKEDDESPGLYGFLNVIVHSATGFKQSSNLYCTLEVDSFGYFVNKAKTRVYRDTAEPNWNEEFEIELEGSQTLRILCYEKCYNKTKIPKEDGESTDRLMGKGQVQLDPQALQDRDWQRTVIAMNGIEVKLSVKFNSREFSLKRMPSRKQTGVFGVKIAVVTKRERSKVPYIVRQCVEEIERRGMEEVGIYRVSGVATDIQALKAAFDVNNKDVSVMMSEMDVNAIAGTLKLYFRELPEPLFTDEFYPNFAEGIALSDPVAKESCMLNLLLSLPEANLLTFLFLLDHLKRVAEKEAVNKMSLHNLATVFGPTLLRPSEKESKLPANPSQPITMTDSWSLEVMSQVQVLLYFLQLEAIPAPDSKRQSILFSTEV", "sequence (Q13490 whole entry, looked up)": "as the sequence (Q13490 whole entry) above", "assay": "Induction of cIAP1-mediated BCR-ABL degradation in human K562 cells at 100 nM after 6 hrs by Western blot analysis relative to beta-actin", "format": "cell-based", "method_in_brief": "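K562 cells were treated for 6 h with test agent at graded concentrations, or with IAP ligand 4 at 10 μM as competitor. BCR-ABL was then immunoblotted. BCR-ABL band intensity was normalized to β-actin and expressed relative to a vehicle control set at 100. Means ± standard deviation, n = 3.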"}, "[6]": {"biological_target": "T1, Bcr/Abl fusion protein (Homo sapiens) (UniProt P00519+P11274)", "T1 sequence (P00519 whole entry, looked up, the tested form may be a part)": "as the sequence (P00519 whole entry) above", "T1 sequence (P11274 whole entry, looked up, the tested form may be a part)": "as the sequence (P11274 whole entry, looked up) above", "assay": "Inhibition of BCR-ABL in human K562 cells assessed as reduction in STAT5 phosphorylation at 100 nM after 6 hrs by Western blot analysis", "format": "cell-based", "method_in_brief": "(§1)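 K562 cells were exposed to 100 nM compound for 6 h. Lysates were immunoblotted for phosphorylated STAT5 and phosphorylated CrkL, which are BCR-ABL substrates, alongside phosphorylated BCR-ABL.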"}, "[7]": {"biological_target": "T1, Bcr/Abl fusion protein (Homo sapiens)", "assay": "Inhibition of BCR-ABL in human K562 cells assessed as reduction in CrkL phosphorylation at 100 nM after 6 hrs by Western blot analysis", "format": "cell-based", "method_in_brief": "as §1"}, "K562 [8]": {"test_system": "K562", "assay": "Growth inhibition of human K562 cells at >= 100 nM after 48 hrs by WST-8 assay", "format": "functional, cell-based", "method_in_brief": "(§2)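 Cells exposed for 48 h to a graded concentration series of compound. Growth was read per well and reported as mean ± standard deviation of triplicate (n = 3) determinations.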"}, "KCL-22": {"test_system": "KCL-22", "assay": "Growth inhibition of human KCL22 cells up to 1000 nM after 48 hrs by WST-8 assay", "format": "functional, cell-based", "method_in_brief": "as §2"}, "MOLT-4": {"test_system": "MOLT-4", "assay": "Growth inhibition of human MOLT4 cells up to 1000 nM after 48 hrs by WST-8 assay", "format": "functional, cell-based", "method_in_brief": "as §2"}, "Jurkat": {"test_system": "Jurkat", "assay": "Growth inhibition of human Jurkat cells up to 1000 nM after 48 hrs by WST-8 assay", "format": "functional, cell-based", "method_in_brief": "as §2"}, "K562 [9]": {"test_system": "K562", "assay": "Growth inhibition of human K562 cells up to 1000 nM after 48 hrs by WST-8 assay", "format": "functional, cell-based", "method_in_brief": "as §2"}, "[10]": {"biological_target": "T1, Bcr/Abl fusion protein (Homo sapiens)", "assay": "Inhibition of BCR-ABL phosphorylation in human K562 cells at 100 nM after 6 hrs by Western blot analysis relative to beta-actin", "format": "cell-based"}},
  "note": "pIC50: −log10 of the molar value. Activity calls are given as the source filed them. The calls are words filed in the database; no cut-off is given here.",
  "data": [
    {"smiles": "CN[C@@H](C)C(=O)N(C)[C@H](C(=O)N1CCC[C@H]1c1nc(C(=O)c2cccc(OCCOCCOCCNC(=O)C3CCN(c4ncc(C(=O)Nc5ccc(OC(F)(F)Cl)cc5)cc4-c4ccn[nH]4)C3)c2)cs1)C1CCCCC1", "note": "(stereo partly specified)", "values": [
      {"measurement": "pIC50", "setting": "[1]", "value": 6.47},
      {"measurement": "pIC50", "setting": "[2]", "value": "< 6.00"},
      {"measurement": "pIC50", "setting": "[3]", "value": "< 6.00"},
      {"measurement": "pIC50", "setting": "[4]", "value": "< 6.00"},
      {"measurement": "fold change (FC)", "setting": "[5]", "value": 102}
    ]},
    {"smiles": "CN[C@@H](C)C(=O)N[C@H](C(=O)N1CCC[C@H]1c1nc(C(=O)c2cccc(OCCOCCOCCNC(=O)C3CCN(c4ncc(C(=O)Nc5ccc(OC(F)(F)Cl)cc5)cc4-c4ccn[nH]4)C3)c2)cs1)C1CCCCC1", "note": "(stereo partly specified)", "values": [
      {"measurement": "pIC50", "setting": "[1]", "value": 6.44},
      {"measurement": "pIC50", "setting": "[2]", "value": 7.07},
      {"measurement": "inhibition", "setting": "[6]", "value": "Active"},
      {"measurement": "inhibition", "setting": "[7]", "value": "Active"},
      {"measurement": "growth inhibition (GI)", "setting": "K562 [8]", "value": "Active"},
      {"measurement": "growth inhibition (GI)", "setting": "KCL-22", "value": "Active"},
      {"measurement": "growth inhibition (GI)", "setting": "MOLT-4", "value": "inactive"},
      {"measurement": "growth inhibition (GI)", "setting": "Jurkat", "value": "inactive"}
    ]},
    {"smiles": "CN[C@@H](C)C(=O)N[C@H](C(=O)N1CCC[C@H]1c1nc(C(=O)c2cccc(OC)c2)cs1)C1CCCCC1", "values": [
      {"measurement": "pIC50", "setting": "[2]", "value": 8.32},
      {"measurement": "growth inhibition (GI)", "setting": "K562 [9]", "value": "inactive"}
    ]},
    {"smiles": "CN[C@@H](C)C(=O)N[C@H](C(=O)N1CCC[C@H]1c1nc(C(=O)c2cccc(OCCOCCOCCNC(=O)c3cccc(-c4cc(Nc5ccc(OC(F)(F)F)cc5)ncn4)c3)c2)cs1)C1CCCCC1", "values": [
      {"measurement": "pIC50", "setting": "[1]", "value": 5.70},
      {"measurement": "pIC50", "setting": "[2]", "value": 6.66}
    ]},
    {"smiles": "COC(=O)C1CCN(c2ncc(C(=O)Nc3ccc(OC(F)(F)Cl)cc3)cc2-c2ccn[nH]2)C1", "note": "(stereo unspecified)", "values": [
      {"measurement": "pIC50", "setting": "[1]", "value": 7.46},
      {"measurement": "fold change (FC)", "setting": "[10]", "value": 92},
      {"measurement": "inhibition", "setting": "[6]", "value": "Active"},
      {"measurement": "inhibition", "setting": "[7]", "value": "Active"}
    ]}
  ]
}
